In ChEMBL document CHEMBL1133586, “The cyclohexene ring system as a furanose mimic: synthesis and antiviral activity of both enantiomers of cyclohexenylguanine” (2000):
In brackets after ≈: the same amount, converted by molar mass. Several values for one entry are separate records, joined by “and”; a condition that tells them apart may be missing. Identical values can stand only once.

Experiments:
Cytomegalovirus [1] = test: Minimum inhibitory concentration was determined against CMV (Davis) in HEL cell; format: functional; conditions: Human betaherpesvirus 5
Method in brief: (§1)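 HEL cell cultures were infected with 20 PFU of virus and incubated with varying compound concentrations. The value is the concentration reducing virus plaque formation by 50%, as the mean of two independent determinations.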

Cytomegalovirus [2] = test: Minimum inhibitory concentration was determined in CMV (Davis) in HEL cell; format: functional; conditions: Human betaherpesvirus 5; method in brief: as §1
Cytomegalovirus [3] = test: Minimum inhibitory concentration was determined against CMV (AD 169) in HEL cells; format: functional; conditions: Human betaherpesvirus 5; method in brief: as §1
Cytomegalovirus [4] = test: Minimum inhibitory concentration was determined in CMV (AD169) in HEL cell; format: functional; conditions: Human betaherpesvirus 5; method in brief: as §1
[5] = Minimum inhibitory concentration was determined against HSV-1 (TK-/TK+VMW1837) in E6SM cell culture; format: functional, herpes simplex virus
Method in brief: (§2)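 Confluent E6SM cultures in microtiter trays were infected with 100 CCID50 of virus. After 1 h adsorption, residual virus was removed and cultures were incubated with varying compound concentrations. Cytopathicity was read once virus controls reached completion. The value is the concentration reducing virus-induced cytopathogenicity by 50%, as the mean of two independent determinations.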

[6] = Minimum inhibitory concentration was determined against HSV-2 (196) in E6SM cell culture; format: functional, herpes simplex virus; method in brief: as §2
[7] = Minimum inhibitory concentration was determined against HSV-2 (G) in E6SM cell culture; format: functional, herpes simplex virus; method in brief: as §2
[8] = Minimum inhibitory concentration was determined against HSV-1 (KOS) in E6SM cell culture; format: functional, herpes simplex virus; method in brief: as §2
Human alphaherpesvirus 1 [9] = test: (§3) Minimum inhibitory concentration was determined against HSV-1 (McIntyre) in E6SM cell culture; format: functional, herpes simplex virus; method in brief: as §2
[10] = Minimum inhibitory concentration was determined against HSV-2 (Lyons) in E6SM cell culture; format: functional, herpes simplex virus; method in brief: as §2
HEL [11] = test: Cytotoxicity concentration required to inhibit the cell growth by 50% in HEL; format: functional, Homo sapiens
Method in brief: (§4)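 In HEL cells, cytotoxicity was measured as inhibition of normal cell growth, and the value is the concentration reducing cell growth by 50%.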

HEL [12] = test: Cytotoxicity concentration required to reduce cell growth by 50% in HEL; format: functional, Homo sapiens; method in brief: as §4
HeLa = test: Cytotoxicity concentration required to microscopically detectable alteration of cell morphology in HeLa; format: functional, Homo sapiens
Method in brief: (§5)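 Cytotoxicity was scored as the minimum concentration giving a microscopically detectable change in normal cell morphology of E6SM, HeLa or Vero cell cultures.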

Human alphaherpesvirus 3 [13] = test: (§6) Minimum inhibitory concentration was determined against VZV (OKA) in HEL cells; format: functional; method in brief: as §1
Human alphaherpesvirus 3 [14] = test: (§7) Minimum inhibitory concentration was determined against VZV (TK-07/1) in HEL cells; format: functional; method in brief: as §1
Human alphaherpesvirus 3 [15] = test: (§8) Minimum inhibitory concentration was determined against VZV (TK-YS/R) in HEL cells; format: functional; method in brief: as §1
Human alphaherpesvirus 3 [16] = test: as §8; format: functional; method in brief: as §1; remark: listed apart in the source
Human alphaherpesvirus 3 [17] = test: (§9) Minimum inhibitory concentration was determined against VZV (YS) in HEL cells; format: functional; method in brief: as §1
[18] = Selectivity index was determined in HSV-1 (KOS) in E6SM cell culture; format: functional
[19] = Selectivity index was determined against CMV (AD 169) in HEL cells; format: functional
[20] = Selectivity index was determined against CMV (Davis) in HEL cells; format: functional
[21] = Selectivity index was determined against VZV (TK-YS/R) in HEL cells; format: functional
[22] = Selectivity index was determined against VZV (YS) in HEL cells; format: functional
[23] = Selectivity index was determined againstHSV-2 (196) in E6SM cell culture; format: functional
[24] = Selectivity index was determined against HSV-1 (F) in E6SM cell culture; format: functional
[25] = Selectivity index was determined against HSV-1 (TK-/TK+VMW1837) in E6SM cell culture; format: functional
[26] = Selectivity index was determined against HSV-2 (Lyons) in E6SM cell culture; format: functional
[27] = Selectivity index was determined against VZV (OKA) in HEL cells; format: functional
Human alphaherpesvirus 1 [28] = test: Minimum inhibitory concentration was determined against HSV-1 (F) in E6SM cell culture; format: functional, herpes simplex virus; method in brief: as §2
E6SM = test: Cytotoxicity concentration required to microscopically detectable alteration of cell morphology in E6SM; format: functional, Homo sapiens; method in brief: as §5
[29] = Minimum inhibitory concentration was determined against HSV-1 (TK-KOS ACV) in E6SM cell culture; format: functional, herpes simplex virus; conditions: Human alphaherpesvirus 1; method in brief: as §2
HEL [30] = test: Cytotoxicity concentration required to microscopically detectable alteration of cell morphology HEL; format: functional, Homo sapiens
Vero = test: Cytotoxicity concentration required to microscopically detectable alteration of cell morphology in Vero; format: functional, Chlorocebus sabaeus; method in brief: as §5
[31] = Minimum inhibitory concentration was determined against HSV-2 (G) in E6SM cell culture; conditions: Human alphaherpesvirus 2
[32] = as §9; conditions: Human alphaherpesvirus 1
[33] = as §3; format: functional, herpes simplex virus; conditions: Human alphaherpesvirus 1; method in brief: as §2
Human alphaherpesvirus 3 [34] = test: as §7
Human alphaherpesvirus 3 [35] = test: as §8
Human alphaherpesvirus 3 [36] = test: as §6
Human alphaherpesvirus 2 = test: Minimum inhibitory concentration was determined against HSV-2 (G) in E6SM cell culture
Cytomegalovirus [37] = test: Minimum inhibitory concentration was determined against CMV(AD169) in E6SM cell culture; format: functional; conditions: Human betaherpesvirus 5; method in brief: as §2
Cytomegalovirus [38] = test: Minimum inhibitory concentration was determined against CMV(Davis) in E6SM cell culture; format: functional; conditions: Human betaherpesvirus 5; method in brief: as §2
Human alphaherpesvirus 1 [39] = test: Minimum inhibitory concentration was determined against HSV-1 (G) in E6SM cell culture; format: functional, herpes simplex virus; method in brief: as §2
Human alphaherpesvirus 1 [40] = test: Minimum inhibitory concentration was determined against HSV-1 (TK-/TK+VMW1837) in E6SM cell culture
[41] = Human alphaherpesvirus 1, read-out: MIC
[42] = Human alphaherpesvirus 3, read-out: MIC

Nc1nc(O)c2ncn(C3C=CC(CO)C(O)C3)c2n1 (stereo not drawn)
MIC (Cytomegalovirus [1]): 1.7 µg/mL (≈ 6.13 µM)
MIC (Cytomegalovirus [2]): 0.8 µg/mL (≈ 2.89 µM)
MIC (Cytomegalovirus [3]): 1.5 µg/mL (≈ 5.41 µM)
MIC (Cytomegalovirus [4]): 0.6 µg/mL (≈ 2.16 µM)
MIC [5]: 0.01 µg/mL (≈ 0.0361 µM)
MIC [5, 41]: 0.01 µg/mL (≈ 0.0361 µM)
MIC [6]: 0.07 µg/mL (≈ 0.252 µM)
MIC [6, 41]: 0.1 µg/mL (≈ 0.361 µM)
MIC [7]: 0.05 µg/mL (≈ 0.18 µM)
MIC [7, 41]: 0.07 µg/mL (≈ 0.252 µM)
MIC [8]: 0.002 µg/mL (≈ 0.00721 µM)
MIC [8, 41]: 0.003 µg/mL (≈ 0.0108 µM)
MIC (Human alphaherpesvirus 1 [9]): 0.004 µg/mL (≈ 0.0144 µM)
MIC (Human alphaherpesvirus 1 [9]; [41]): 0.004 µg/mL (≈ 0.0144 µM)
MIC [10]: 0.07 µg/mL (≈ 0.252 µM)
Cytotoxicity (HEL [11]): > 20 µg/mL
Cytotoxicity (HEL [12]): > 20 µg/mL
Cytotoxicity (HeLa): 400 µg/mL
MIC (Human alphaherpesvirus 3 [13]): 1.9 µg/mL and 0.64 µg/mL
MIC (Human alphaherpesvirus 3 [14]): 5.8 µg/mL and 2.1 µg/mL
MIC (Human alphaherpesvirus 3 [15]): 6.8 µg/mL (≈ 24.5 µM)
MIC (Human alphaherpesvirus 3 [16]): 2.8 µg/mL (≈ 10.1 µM)
MIC (Human alphaherpesvirus 3 [17]): 1.2 µg/mL and 0.49 µg/mL
Selectivity index [18]: > 5000
Selectivity index [19]: >13 and >30
Selectivity index [20]: >12 and >25
Selectivity index [21]: >3 and >7
Selectivity index [22]: >16 and >40
Selectivity index [23]: > 160
Selectivity index [24]: >5 and >2
Selectivity index [25]: >1.6 and >4
Selectivity index [26]: >2.2 and >5
Selectivity index [27]: >10 and >30
MIC (Human alphaherpesvirus 1 [28]): 0.002 µg/mL (≈ 0.00721 µM)
MIC (Human alphaherpesvirus 1 [28]; [41]): 0.003 µg/mL (≈ 0.0108 µM)

O=c1[nH]c(=O)n([C@H]2C[C@H](O)[C@@H](CO)O2)cc1/C=C/Br [BRIVUDINE]
Cytotoxicity (E6SM): > 400 µg/mL
MIC [5, 41]: > 80 µg/mL
MIC [6, 41]: > 80 µg/mL
MIC [8, 41]: 0.001 µg/mL (≈ 0.003 µM)
MIC (Human alphaherpesvirus 1 [9]; [41]): 0.001 µg/mL (≈ 0.003 µM)
MIC [29]: > 80 µg/mL
MIC [10]: > 80 µg/mL
Cytotoxicity (HEL [30]): > 200 µg/mL
Cytotoxicity (HEL [12]): > 50 µg/mL
Cytotoxicity (HeLa): > 400 µg/mL
MIC (Human alphaherpesvirus 3 [13]; [42]): 0.003 µg/mL (≈ 0.00901 µM)
Cytotoxicity (Vero): > 400 µg/mL
MIC (Human alphaherpesvirus 3 [14]; [42]): > 20 µg/mL
MIC (Human alphaherpesvirus 3 [16]): > 50 µg/mL
MIC (Human alphaherpesvirus 3 [17]; [42]): 0.03 µg/mL (≈ 0.0901 µM)
MIC (Human alphaherpesvirus 1 [28]; [41]): 0.001 µg/mL (≈ 0.003 µM)
MIC [31]: > 80 µg/mL

Nc1nc2c(ncn2COCCO)c(=O)[nH]1 [ACYCLOVIR]
Cytotoxicity (E6SM): > 50 µg/mL
MIC ([5]; Human alphaherpesvirus 1): 0.07 µg/mL (≈ 0.311 µM)
MIC [32]: 1.1 µg/mL (≈ 4.88 µM)
MIC ([6]; Human alphaherpesvirus 2): 0.02 µg/mL (≈ 0.0888 µM)
MIC [8, 41]: 0.01 µg/mL (≈ 0.0444 µM)
MIC [33]: 0.005 µg/mL (≈ 0.0222 µM)
MIC [29]: 9.6 µg/mL (≈ 42.6 µM)
MIC [10]: 0.02 µg/mL (≈ 0.0888 µM)
MIC (Human alphaherpesvirus 3 [34]): 13 µg/mL (≈ 57.7 µM)
Cytotoxicity (Vero): > 400 µg/mL
MIC (Human alphaherpesvirus 3 [35]): 28 µg/mL (≈ 124 µM)
MIC (Human alphaherpesvirus 3 [36]): 0.8 µg/mL (≈ 3.55 µM)
MIC (Human alphaherpesvirus 1 [28]; [41]): 0.003 µg/mL (≈ 0.0133 µM)
MIC (Human alphaherpesvirus 2): 0.02 µg/mL (≈ 0.0888 µM)

Nc1nc2c(ncn2COC(CO)CO)c(=O)[nH]1 [GANCICLOVIR]
MIC (Cytomegalovirus [37]): 0.6 µg/mL (≈ 2.35 µM)
MIC (Cytomegalovirus [38]): 0.8 µg/mL (≈ 3.13 µM)
Cytotoxicity (E6SM): > 50 µg/mL
MIC ([6]; Human alphaherpesvirus 2): 0.001 µg/mL (≈ 0.00392 µM)
MIC [8, 41]: 0.001 µg/mL (≈ 0.00392 µM)
MIC (Human alphaherpesvirus 1 [39]): 0.002 µg/mL (≈ 0.00784 µM)
MIC [33]: 0.001 µg/mL (≈ 0.00392 µM)
MIC [29]: 0.48 µg/mL (≈ 1.88 µM)
MIC [10]: 0.001 µg/mL (≈ 0.00392 µM)
Cytotoxicity (HEL [30]): > 50 µg/mL
Cytotoxicity (Vero): > 100 µg/mL
MIC (Human alphaherpesvirus 1 [28]; [41]): 0.001 µg/mL (≈ 0.00392 µM)
MIC (Human alphaherpesvirus 1 [40]): 0.01 µg/mL (≈ 0.0392 µM)

Nc1ccn(C[C@@H](CO)OCP(=O)(O)O)c(=O)n1.O.O [CIDOFOVIR]
MIC (Cytomegalovirus [37]): 0.08 µg/mL
MIC (Cytomegalovirus [38]): 0.2 µg/mL
Cytotoxicity (E6SM): > 50 µg/mL
Cytotoxicity (HEL [30]): > 50 µg/mL
